Values after ≈ are worked out from the molar mass of the structure shown. Where two headings read alike, the source gives them in different places.
How the values were obtained:
[1] = tested on: Staphylococcus aureus (ATCC 29213); assay: MIC, broth microdilution; assay type: cell-based; details: ATCC29213, read-out: Minimum inhibitory concentration (MIC), SA
Procedure, shortened: (§1)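 Antibacterial MICs by CLSI broth microdilution in Mueller-Hinton broth. Test compounds and standard drugs are serially diluted two-fold from 512 to 0.25. The bacterial broth culture is grown 2-6 h to a 0.5 McFarland turbidity, then adjusted with sterile solution to the final inoculum.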

[2] = tested on: Madin Darby canine kidney (MDCK) cells; details: dog
[3] = tested on: Human Coronavirus (229E); assay: CPE reduction assay in HEL cells; assay type: cell-based; details: read-out: Antiviral EC50, Human Coronavirus (229E)
[4] = tested on: Adeno virus-2; assay: CPE reduction assay in HEL cells; assay type: cell-based; details: read-out: Antiviral EC50, Adeno virus-2
[5] = tested on: Influenza A/H3N2 A/HK/7/87; assay: CPE reduction assay in MDCK cells; assay type: cell-based; details: Influenza A virus
[6] = tested on: Vero cells; details: Vero cell cultures; microscopically detectable alteration of normal cell morphology
[7] = tested on: Klebsiella aerogenes (NCIM-2098); assay: MIC, broth microdilution; assay type: cell-based; details: NCIM2098, read-out: Minimum inhibitory concentration (MIC), KA
Procedure, shortened: as §1

[8] = tested on: Escherichia coli (ATCC 8739); assay: Agar disk diffusion, inhibition zone; assay type: cell-based; details: 100 µg/8 mm disc, triplicate, mean ± SD
Procedure, shortened: (§2)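 Agar disk diffusion on Mueller-Hinton agar plates seeded with a standard bacterial suspension. Test compound stock in DMSO, diluted with distilled water; 8 mm sterile filter-paper discs soaked in the solution. Ampicillin was the reference. Plates incubated at 35 °C for 24 h, in triplicate. Read-out is the average inhibition-zone diameter (mm) around each disc.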

[9] = tested on: MT4 cells; details: MT4 cell cultures; colorimetric MTT cell viability assay
[10] = tested on: Cryptococcus neoformans (ATCC 9011); assay: Agar disk diffusion, inhibition zone; assay type: cell-based; details: 100 µg/8 mm disc, triplicate, mean ± SD
[11] = tested on: Candida albicans (NCIM 2087); assay: MIC, broth microdilution; assay type: cell-based; details: NCIM2087, read-out: Minimum inhibitory concentration (MIC), CA
Procedure, shortened: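 CLSI broth microdilution in Sabouraud liquid medium, with test compound two-fold serially diluted from 512 to 0.25. Fungal broth culture grown 24 h at 35 °C to 0.5 McFarland turbidity, then adjusted with sterile solution to a final […] inoculum. MIC expressed in µg/mL.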

[12] = tested on: Aspergillus niger (NCIM 2191); assay: MIC, broth microdilution; assay type: cell-based; details: NCIM2191, read-out: Minimum inhibitory concentration (MIC), AN
Procedure, shortened: (§3)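 Antifungal MICs by CLSI broth microdilution in Sabouraud liquid medium. Test compounds and standard drugs are serially diluted two-fold from 512 to 0.25. The fungal broth culture is grown 24 h at 35 °C to a 0.5 McFarland turbidity, then adjusted with sterile solution to the final inoculum.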

[13] = tested on: Pseudomonas aeruginosa (MCCB 0035); assay: MIC, broth microdilution; assay type: cell-based; details: read-out: Minimum inhibitory concentration (MIC), PA
Procedure, shortened: (§4)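 Broth microdilution per CLSI in Mueller-Hinton broth, using two-fold serial dilutions of test compound and reference drugs from 512 to 0.25. Bacterial broth cultures were grown 2-6 h to 0.5 McFarland turbidity, then diluted with sterile solution to the final inoculum. MIC is reported in µg/mL.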

[14] = tested on: Pseudomonas aeruginosa (MCCB 0035); assay: Agar disk diffusion, inhibition zone; assay type: cell-based; details: 100 µg/8 mm disc, triplicate, mean ± SD
[15] = tested on: Sindbis virus; assay: CPE reduction assay in Vero cells; assay type: cell-based; details: read-out: Antiviral EC50, Sindbis virus
[16] = tested on: Lactobacillus casei (NCIM-2651); assay: Agar disk diffusion, inhibition zone; assay type: cell-based; details: 100 µg/8 mm disc, triplicate, mean ± SD
[17] = tested on: Aspergillus fumigatus (NCIM 2081); assay: Agar disk diffusion, inhibition zone; assay type: cell-based; details: 100 µg/8 mm disc, triplicate, mean ± SD
[18] = tested on: Yellow Fever virus; assay: microbe, parasite or virus in culture; assay type: cell-based; details: Yellow fever virus, Vero, read-out: Antiviral EC50, Yellow Fever virus
[19] = tested on: Candida albicans (NCIM 2087); assay: Agar disk diffusion, inhibition zone; assay type: cell-based; details: 100 µg/8 mm disc, triplicate, mean ± SD
[20] = tested on: Bacillus cereus (NCIM-2458); assay: MIC, broth microdilution; assay type: cell-based; details: NCIM2458, read-out: Minimum inhibitory concentration (MIC), BC
Procedure, shortened: as §4

[21] = tested on: Salmonella typhimurium (NCIM-2501); assay: Agar disk diffusion, inhibition zone; assay type: cell-based; details: 100 µg/8 mm disc, triplicate, mean ± SD
[22] = tested on: Staphylococcus aureus (ATCC 29213); assay: Agar disk diffusion, inhibition zone; assay type: cell-based; details: 100 µg/8 mm disc, triplicate, mean ± SD
Procedure, shortened: as §2

[23] = tested on: Influenza B B/Ned/537/05; assay: CPE reduction assay in MDCK cells; assay type: cell-based; details: Influenza B virus, read-out: Antiviral EC50, Influenza B B/Ned/537/05, MTS
[24] = tested on: Punta Toro virus; assay: CPE reduction assay in Vero cells; assay type: cell-based; details: read-out: Antiviral EC50, Punta Toro virus
[25] = tested on: Influenza A/H1N1 A/Ned/378/05; assay: CPE reduction assay in MDCK cells; assay type: cell-based; details: Influenza A virus
[26] = tested on: Aspergillus fumigatus (NCIM 2081); assay: MIC, broth microdilution; assay type: cell-based; details: NCIM2081, read-out: Minimum inhibitory concentration (MIC), AF
Procedure, shortened: as §3

[27] = tested on: Coxsackie virus B4; assay: CPE reduction assay in Vero cells; assay type: cell-based; details: Enterovirus B, read-out: Antiviral EC50, Coxsackie virus B4
[28] = tested on: Human embryonic lung (HEL) cells; details: HEL cell cultures; microscopically detectable alteration of normal cell morphology
[29] = tested on: Aspergillus niger (NCIM 2191); assay: Agar disk diffusion, inhibition zone; assay type: cell-based; details: 100 µg/8 mm disc, triplicate, mean ± SD
Procedure, shortened: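 For the fungal strain, discs soaked in test compound solution (DMSO stock diluted with distilled water) sat on seeded Mueller-Hinton agar. Clotrimazole was the reference. Incubation ran 48 h at 35 °C, in triplicate. Zone of growth inhibition recorded in mm as the mean diameter around each disc.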

[30] = tested on: Bacillus cereus (NCIM-2458); assay: Agar disk diffusion, inhibition zone; assay type: cell-based; details: 100 µg/8 mm disc, triplicate, mean ± SD
[31] = tested on: Reovirus-1; assay: CPE reduction assay in Vero cells; assay type: cell-based; details: read-out: Antiviral EC50, Reovirus-1
[32] = tested on: Vaccinia virus; assay: microbe, parasite or virus in culture; assay type: cell-based; details: Orthopoxvirus vaccinia, HEL, read-out: Antiviral EC50, Vaccinia virus
[33] = tested on: Cryptococcus neoformans (ATCC 9011); assay: MIC, broth microdilution; assay type: cell-based; details: ATCC9011, read-out: Minimum inhibitory concentration (MIC), CN
Procedure, shortened: as §3

[34] = tested on: Escherichia coli (ATCC 8739); assay: MIC, broth microdilution; assay type: cell-based; details: ATCC8739, read-out: Minimum inhibitory concentration (MIC), EC
Procedure, shortened: as §4

[35] = tested on: Streptococcus pneumonia (ATCC 49619); assay: Agar disk diffusion, inhibition zone; assay type: cell-based; details: 100 µg/8 mm disc, triplicate, mean ± SD
[36] = tested on: Para-influenza-3 virus; assay: CPE reduction assay in Vero cells; assay type: cell-based, Parainfluenza-3 virus; details: Vero, read-out: Antiviral EC50, Para-influenza-3 virus
[37] = tested on: Klebsiella aerogenes (NCIM-2098); assay: Agar disk diffusion, inhibition zone; assay type: cell-based; details: 100 µg/8 mm disc, triplicate, mean ± SD
[38] = read-out: Antiviral EC50, Influenza A/H3N2 A/HK/7/87, MTS
[39] = read-out: Antiviral EC50, Influenza A/H3N2 A/HK/7/87, visual CPE score
[40] = read-out: Antiviral EC50, Influenza A/H1N1 A/Ned/378/05, MTS
[41] = read-out: Antiviral EC50, Influenza A/H1N1 A/Ned/378/05, visual CPE score

Row | Compound | MIC [1] [µg/mL] | Cytotoxicity, Minimum cytotoxic conc. [2] [µM] | EC50 [3] [µM] | EC50 [4] [µM] | EC50 [5, 38] [µM] | EC50 [5, 39] [µM] | Minimum cytotoxic conc. [6] [µM] | MIC [7] [µg/mL] | Diameter of growth inhibition zone, EC [8] [mm] | Minimum cytotoxic conc. [9] [µM] | Diameter of growth inhibition zone, CN [10] [mm] | MIC [11] [µg/mL] | MIC [12] [µg/mL] | MIC [13] [µg/mL] | Diameter of growth inhibition zone, PA [14] [mm] | EC50 [15] [µM] | Diameter of growth inhibition zone, LC [16] [mm] | Diameter of growth inhibition zone, AF [17] [mm] | EC50 [18] [µM] | Diameter of growth inhibition zone, CA [19] [mm] | also measured
1 | Cc1ccc(S(=O)(=O)N2C(=O)CSC2c2ccc(Cl)cc2)cc1 (stereo not drawn) [5g, 2-(4-Chlorophenyl)-3-[(4-methylphenyl)sulfonyl]-1,3-thiazolidin-4-one] | 4 (≈ 10.9 µM) | >100 | > 100 | > 100 | > 100 | > 100 | >100 | 32 (≈ 87 µM) | 23 ± 0.32 | >125 | 12 ± 1.8 | 8 (≈ 21.7 µM) | 8 (≈ 21.7 µM) | 8 (≈ 21.7 µM) | 24 ± 1.5 | > 100 | 14 ± 0.4 | 13 ± 0.63 | > 100 | 20 ± 1.5 | MIC [20]: 8 µg/mL (≈ 21.7 µM); Diameter of growth inhibition zone, ST [21]: 12 ± 0.9 mm; Diameter of growth inhibition zone, SA [22]: 22 ± 0.63 mm; EC50 [23]: > 100 µM; EC50 [24]: > 100 µM; EC50 [25, 40]: > 100 µM; EC50 [25, 41]: > 100 µM; MIC [26]: 16 µg/mL (≈ 43.5 µM); EC50 [27]: > 100 µM; Minimum cytotoxic conc. [28]: >100 µM; Diameter of growth inhibition zone, AN [29]: 18 ± 1.1 mm; Diameter of growth inhibition zone, BC [30]: 18 ± 0.33 mm; EC50 [31]: > 100 µM; EC50 [32]: > 100 µM; MIC [33]: 16 µg/mL (≈ 43.5 µM); MIC [34]: 4 µg/mL (≈ 10.9 µM); Diameter of growth inhibition zone, SP [35]: 12 ± 1.43 mm; EC50 [36]: > 100 µM; Diameter of growth inhibition zone, KA [37]: 12 ± 0.12 mm
2 | Cc1ccc(S(=O)(=O)N2C(=O)CSC2c2ccccc2F)cc1 (stereo not drawn) [5h, 2-(2-Fluorophenyl)-3-[(4-methylphenyl)sulfonyl]-1,3-thiazolidin-4-one] | 8 (≈ 22.8 µM) | >100 | > 100 | > 100 | > 100 | > 100 | >100 | 64 (≈ 182 µM) | 23.8 ± 0.9 | 111 | 19 ± 1.1 | 32 (≈ 91.1 µM) | 32 (≈ 91.1 µM) | 8 (≈ 22.8 µM) | 20 ± 0.6 | > 100 | 19 ± 1.2 | 15 ± 1.2 | > 100 | 15 ± 0.56 | MIC [20]: 16 µg/mL (≈ 45.5 µM); Diameter of growth inhibition zone, ST [21]: 14 ± 1.3 mm; Diameter of growth inhibition zone, SA [22]: 19 ± 1.1 mm; EC50 [23]: > 100 µM; EC50 [24]: > 100 µM; EC50 [25, 40]: > 100 µM; EC50 [25, 41]: > 100 µM; MIC [26]: 16 µg/mL (≈ 45.5 µM); EC50 [27]: > 100 µM; Minimum cytotoxic conc. [28]: >100 µM; Diameter of growth inhibition zone, AN [29]: 12 ± 0.66 mm; Diameter of growth inhibition zone, BC [30]: 14 ± 0.62 mm; EC50 [31]: > 100 µM; EC50 [32]: > 100 µM; MIC [33]: 8 µg/mL (≈ 22.8 µM); MIC [34]: 4 µg/mL (≈ 11.4 µM); Diameter of growth inhibition zone, SP [35]: 10 ± 1.7 mm; EC50 [36]: > 100 µM; Diameter of growth inhibition zone, KA [37]: 10 ± 0.5 mm
